Screens: PubChem, Johns Hopkins Ion Channel Center
Most compounds without a hit are left out; they make up all but 3.7% or so of the library.
KCNK9 inh = inhibitors of human KCNK9 two-pore domain potassium channel. 310,000 tested, 1.2% active. HEK293 KCNK9, FluxOR thallium flux fluorescence; stronger effect = lower value. B-score at 10 µM. Q9NPC2;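 active = ratio B-score over 3 SD below the library mean, with starting fluorescence within 5 SD of its mean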;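 note: negative B-score means less thallium flux so channel inhibition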
KCNK3 inh = human KCNK3 channel inhibition, primary screen. B-score at 10 µM. 340,000 tested, 0.84% active. AID 602410. CHO-KCNK3 thallium flux, FluxOR fluorescence; stronger effect = lower value;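 active = B-score under library mean minus 4 SD, starting fluorescence ratio at most library mean plus 5 SD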;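 note: more negative B-score means stronger inhibition of thallium flux through KCNK3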
KCNQ1 act = human KCNQ1 channel potentiation or activation | CHO-K1 KCNQ1, thallium flux FluxOR fluorescence; stronger effect = higher value | B-score at 10 µM | 310,000 tested, 0.35% active | AID 2648;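 active = fluorescence ratio B-score, a plate-corrected score, at least three library SD, with initial intensity B-score within 5 SD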
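System: CHO-K1 cells stably expressing KCNQ1 / Medium: assay buffer for compound exposure, DMSO matched across wells / Reagent: thallium- and potassium-containing depolarizing buffer / Compound: one concentration, matched DMSO / Incubation: 20 min compound pretreatment at room temperature / Measured by: kinetic FluxOR fluorescence, 10 s baseline plus 110 s post-stimulus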
Kir21 inh = blocks the mouse Kir2.1 inward-rectifier potassium channel. P35561. HEK293-Kir2.1, FluxOR thallium flux fluorescence; stronger effect = lower value. B-score at 10 µM. 310,000 tested, 0.85% active;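 active = fluorescence ratio B-score at or below minus 3 SD of library scores, with starting-brightness B-score within 2 SD, cut at about -4.2 in these data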;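 note: channel flux triggered by added potassium and thallium sulfate stimulus; B-score of peak minus minimum fluorescence over baseline after thallium stimulus; more negative B-score means stronger Kir2.1 block with less thallium influx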
hERG protect = hERG (human) protection from proarrhythmic block; CHO-hERG, FluxOR thallium flux, dofetilide IC70 present; activation (rescue from dofetilide block), less the hit threshold, % at 10 µM; 310,000 tested, 0.51% active;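 active = activation above the mean of controls blocked by dofetilide plus 5 SD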;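 note: thallium influx through hERG after potassium depolarization seen as dye fluorescence rise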
Target sequence (Q12809 whole entry, looked up): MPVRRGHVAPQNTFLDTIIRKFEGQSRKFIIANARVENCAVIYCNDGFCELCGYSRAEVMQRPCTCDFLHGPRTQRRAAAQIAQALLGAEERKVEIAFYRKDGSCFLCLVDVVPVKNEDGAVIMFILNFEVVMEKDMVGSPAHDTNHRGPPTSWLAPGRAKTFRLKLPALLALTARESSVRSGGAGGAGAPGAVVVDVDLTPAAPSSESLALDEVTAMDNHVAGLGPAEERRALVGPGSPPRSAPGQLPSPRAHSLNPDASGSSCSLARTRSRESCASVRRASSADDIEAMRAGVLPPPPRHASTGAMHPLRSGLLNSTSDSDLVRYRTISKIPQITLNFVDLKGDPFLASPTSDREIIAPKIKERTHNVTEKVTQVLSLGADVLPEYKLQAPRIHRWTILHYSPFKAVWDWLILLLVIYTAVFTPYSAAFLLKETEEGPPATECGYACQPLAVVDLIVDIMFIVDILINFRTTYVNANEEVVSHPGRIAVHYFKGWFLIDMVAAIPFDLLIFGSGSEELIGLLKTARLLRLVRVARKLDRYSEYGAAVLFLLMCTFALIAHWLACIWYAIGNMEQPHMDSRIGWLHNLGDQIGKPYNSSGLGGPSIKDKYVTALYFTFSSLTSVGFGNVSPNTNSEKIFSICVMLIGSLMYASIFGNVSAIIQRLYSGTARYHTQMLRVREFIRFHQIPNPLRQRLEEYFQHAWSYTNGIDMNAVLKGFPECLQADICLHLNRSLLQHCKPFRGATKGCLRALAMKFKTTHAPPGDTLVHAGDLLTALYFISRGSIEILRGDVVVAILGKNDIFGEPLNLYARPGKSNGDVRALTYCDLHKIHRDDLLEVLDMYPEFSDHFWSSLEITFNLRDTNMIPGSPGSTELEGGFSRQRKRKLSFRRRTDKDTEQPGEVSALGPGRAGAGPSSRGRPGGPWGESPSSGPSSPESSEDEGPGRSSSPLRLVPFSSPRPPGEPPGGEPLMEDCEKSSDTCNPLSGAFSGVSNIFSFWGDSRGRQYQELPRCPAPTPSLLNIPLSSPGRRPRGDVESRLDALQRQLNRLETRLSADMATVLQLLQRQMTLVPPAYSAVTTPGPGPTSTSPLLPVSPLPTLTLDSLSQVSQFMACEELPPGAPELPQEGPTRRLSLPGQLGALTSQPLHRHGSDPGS
KCNQ1 inh = human KCNQ1 channel inhibition; B-score at 10 µM; P51787; CHO-K1 KCNQ1, FluxOR thallium flux fluorescence; stronger effect = higher value; 310,000 tested, 1.3% active;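 active = compounds whose thallium flux B-score, printed positive for inhibition, exceeds three library SD while starting fluorescence stays within three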;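 note: channel opened by potassium depolarization with thallium stimulus after 20 min compound exposure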
KCNK9 block conf = human KCNK9 inhibitor confirmation | shares compounds with KCNK9 inh | HEK293 KCNK9 cells, FluxOR thallium flux fluorescence | inhibition, % at 10 µM | 4,900 tested, 43% active | AID 492992;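 active = thallium signal inhibited by more than 5 SD of the compound-free buffer control wells, on both duplicate plates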;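 note: 0% = assay buffer control wells without compound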
Kir21 sel = selectivity of KCNK9 modulators against mouse Kir2.1; AID 492993; Kir2.1 cells, FluxOR thallium flux fluorescence; shares compounds with KCNK9 inh; 4,900 tested, 4% active; inhibition, % at 10 µM;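 active = thallium signal drop more than 5 SD beyond the mean of the no-compound control wells, seen in both duplicate plates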;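 note: signal is fluorescence rise after thallium addition divided by baseline fluorescence; plate controls were assay buffer only for no effect and full block by chlorpromazine control for full effect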
KCNK9 uninduced = second check of KCNK9 modulator effects in non-induced HEK293 cells; shares compounds with KCNK9 inh; FluxOR thallium flux; inhibition, % at 10 µM; 4,900 tested, 40% active; AID 492997;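 active = thallium signal drop beyond 5 SD of the untreated control mean, on both duplicate plates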;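 note: plate controls were buffer only IC0 wells for no effect and SID17386958 at its maximal inhibitory level for full effect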
KCNK3 inh conf = confirmation of human KCNK3 two-pore domain potassium channel inhibitors; shares compounds with KCNK3 inh; CHO-KCNK3 thallium flux, FluxOR fluorescence; 0% buffer, 100% carvedilol maximal block; ratio percent of control, % at 10 µM; 2,400 tested, 99% active;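 active = ratio percent of control, averaged over triplicates, above buffer control mean plus 5 SD, cut at about 64% in these data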;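 note: ratio is the fluorescence rise from min to max over baseline after thallium stimulus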
KCNK3 noninduced = counter-screen for KCNK3 inhibitors: effect in non-induced cells; shares compounds with KCNK3 inh; thallium flux ratio (lower = more inhibition) at 10 µM; AID 651747; non-induced KCNK3 parental cells, FluxOR thallium flux; stronger effect = lower value; 2,400 tested, 40% active;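 active = thallium flux ratio, averaged over three wells, more than 5 SD below the buffer control mean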;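 note: host cells are CHO cells without KCNK3 induction; ratio is peak minus trough fluorescence over baseline then normalized to buffer controls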
Active calls of the source: *.

`O=C(Nc1cccc(OC(F)(F)F)c1)c1ccc(Br)o1` gave KCNK9 inh -10.2*, KCNK3 inh -9.56*, KCNQ1 act inactive, Kir21 inh -0.34, hERG protect -14.9, KCNQ1 inh inactive, KCNK9 block conf 44.0%*, Kir21 sel inactive, KCNK9 uninduced inactive, KCNK3 inh conf 116.0* and KCNK3 noninduced inactive.
`O=C(NC1CCCCC1)c1cc2ccccc2cc1O` gave KCNK9 inh -11.5*, KCNK3 inh -9.36*, KCNQ1 act inactive, Kir21 inh 0.14, hERG protect -13.2, KCNQ1 inh inactive, KCNK9 block conf 25.5%*, Kir21 sel inactive, KCNK9 uninduced inactive, KCNK3 inh conf 106.7* and KCNK3 noninduced inactive.
Cc1cc2nc(-c3cccc(NC(=O)c4ccc(Br)o4)c3)oc2cc1C was read as KCNK9 inh -9.83*, KCNK3 inh -9.51*, KCNQ1 act inactive, Kir21 inh 0.32, hERG protect -9.1, KCNQ1 inh inactive, KCNK9 block conf 37.5%*, Kir21 sel inactive, KCNK9 uninduced inactive, KCNK3 inh conf 121.0* and KCNK3 noninduced 0.143*.
`COc1ccc(C2c3[nH]c4ccccc4c3CCN2Cc2cccn2-c2ncccn2)cc1C` (stereo not drawn) gave KCNK9 inh -17.6*, KCNK3 inh -12.8*, KCNQ1 act inactive, Kir21 inh 0.97, hERG protect -20.3, KCNQ1 inh inactive, KCNK9 block conf 53.5%*, Kir21 sel inactive, KCNK9 uninduced 36.5%*, KCNK3 inh conf 130.7* and KCNK3 noninduced 0.14*.
For Cc1cc(C)nc(/N=c2/ssnc2Cl)c1 the results were KCNK9 inh inactive, KCNK3 inh inactive, KCNQ1 act inactive, Kir21 inh -0.19, hERG protect -9.0, KCNQ1 inh inactive, KCNK9 block conf inactive, Kir21 sel inactive and KCNK9 uninduced inactive.
COc1cccc(-c2ccc(C#N)c(OC(=O)c3c(Cl)cccc3Cl)n2)c1 was read as KCNK9 inh -10*, KCNK3 inh inactive, KCNQ1 act inactive, Kir21 inh -1.17, hERG protect -6.1, KCNQ1 inh inactive, KCNK9 block conf 38.0%*, Kir21 sel inactive and KCNK9 uninduced 27.5%*.
For CCC1(c2ccccc2)ON(c2c(Br)cccc2Br)C1=O (stereo not drawn) the results were KCNK3 inh inactive.
Screening Nc1cccc2[nH]c(=O)c3ccccc3c12 returned KCNK3 inh inactive.
N#CCC(=O)Nc1ccc(C(=O)OCc2ccccc2Oc2ccccc2)cc1 was read as KCNK9 inh -10.7*, KCNK3 inh -10.2*, KCNQ1 act inactive, Kir21 inh 1.2, hERG protect -13.9, KCNQ1 inh inactive, KCNK9 block conf 57.5%*, Kir21 sel inactive, KCNK9 uninduced 25.0%*, KCNK3 inh conf 115.0* and KCNK3 noninduced 0.151*.
`Cc1ccc(OCCn2cnc3cc([N+](=O)[O-])ccc3c2=O)cc1` gave KCNK9 inh inactive, KCNK3 inh inactive, KCNQ1 act inactive, Kir21 inh 1.14, hERG protect -19.2, KCNQ1 inh inactive, KCNK9 block conf inactive, Kir21 sel inactive and KCNK9 uninduced inactive.
For COc1ccccc1N1CCN(CCCCOc2cccc3ccccc23)CC1 the results were KCNK9 inh inactive, KCNK3 inh inactive, KCNQ1 act inactive, Kir21 inh 0.36, hERG protect -30.9, KCNQ1 inh inactive, KCNK9 block conf inactive, Kir21 sel inactive and KCNK9 uninduced inactive.
Screening Cc1ccc(C(=O)N2CCN(c3cnn(C)c(=O)c3Cl)CC2)cc1 returned KCNK9 inh inactive, KCNK3 inh inactive, KCNQ1 act inactive, Kir21 inh 0.12, hERG protect -7.5 and KCNQ1 inh inactive.
`COc1ccc(C2=NOC(Cn3nc(C(=O)NCC4CC4)cc3-c3ccccc3)C2)cc1` (stereo not drawn) gave KCNK9 inh inactive, KCNK3 inh inactive, KCNQ1 act inactive, Kir21 inh 1.41, hERG protect -10.9 and KCNQ1 inh inactive.
CCc1cc2cccc(C)c2nc1SCC(=O)NC1CCCC1 was read as KCNK9 inh -9.04*, KCNK3 inh -11.4*, KCNQ1 act inactive, Kir21 inh -2.51, hERG protect -5.0, KCNQ1 inh inactive, KCNK9 block conf 52.5%*, Kir21 sel inactive, KCNK9 uninduced 26.5%*, KCNK3 inh conf 104.0* and KCNK3 noninduced inactive.
Cc1ccc(C)c(N2CCN(S(=O)(=O)c3ccc4c(c3)CC(C)N4C(=O)C3CC3)CC2)c1 (stereo not drawn) was read as KCNK9 inh inactive, KCNK3 inh -9.27*, KCNQ1 act inactive, Kir21 inh -0.01, hERG protect -13.1, KCNQ1 inh inactive, KCNK9 block conf inactive, Kir21 sel inactive, KCNK9 uninduced inactive, KCNK3 inh conf 75.3* and KCNK3 noninduced inactive.
`COc1ccc(CNCC(O)(c2ccccc2)c2ccc(F)cc2)cc1OC` (stereo not drawn) gave KCNK9 inh inactive, KCNK3 inh inactive, KCNQ1 act inactive, Kir21 inh 0.06, hERG protect -9.9 and KCNQ1 inh inactive.
Screening CC(C)CCNC(=O)c1onc(CSc2ccccc2)c1C(=O)NCCC(C)C returned KCNK9 inh inactive, KCNK3 inh inactive, KCNQ1 act inactive, Kir21 inh -0.77, hERG protect -5.8, KCNQ1 inh inactive, KCNK9 block conf inactive, Kir21 sel inactive and KCNK9 uninduced inactive.
For O=C(Nc1cccc(-c2cn3c(n2)SCC3)c1)c1ccc(Br)o1 the results were KCNK9 inh -10*, KCNK3 inh inactive, KCNQ1 act inactive, Kir21 inh 2.3, hERG protect -16.2, KCNQ1 inh inactive, KCNK9 block conf 37.0%*, Kir21 sel inactive, KCNK9 uninduced inactive, KCNK3 inh conf 109.3* and KCNK3 noninduced inactive.
